Test results taken from ChEMBL document CHEMBL4346661, “Design, synthesis and evaluation of novel diaryl-1,5-diazoles derivatives bearing morpholine as potent dual COX-2/5-LOX inhibitors and antitumor agents” (Eur J Med Chem, 2019).

Assays:
B16-F10 [1] = assay: Induction of apoptosis in mouse B16F10 cells assessed as necrosis cells at 6.25 uM incubated for 48 hrs by Annexin-V-FITC/propidium iodide staining-based flow cytometric analysis (reference value: 0.186%); type: functional
In short: (§1)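 F10 cells were exposed to 0, 3.125, 6.25, 12.5 or 25 µM for 48 h. Cells were stained with Annexin V/PI and read by flow cytometry. Data are mean ± SD of three independent experiments.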

B16-F10 [2] = assay: Induction of apoptosis in mouse B16F10 cells assessed as necrosis cells at 3.125 uM incubated for 48 hrs by Annexin-V-FITC/propidium iodide staining-based flow cytometric analysis (reference value: 0.186%); type: functional; in short: as §1
B16-F10 [3] = assay: Induction of cell cycle arrest in mouse B16F10 cells assessed as cell accumulation at G1 phase at 3.125 uM incubated for 48 hrs by propidium iodide staining-based flow cytometric analysis (reference value: 59.73%); type: functional
B16-F10 [4] = assay: Induction of apoptosis in mouse B16F10 cells assessed as early apoptosis cells at 6.25 uM incubated for 48 hrs in presence of apoptosis inhibitor z-VAD-fmk by Annexin-V-FITC/propidium iodide staining-based flow cytometric analysis (reference value: 3.83%); type: functional
B16-F10 [5] = assay: Induction of apoptosis in mouse B16F10 cells assessed as viable cells at 6.25 uM incubated for 48 hrs in presence of apoptosis inhibitor z-VAD-fmk by Annexin-V-FITC/propidium iodide staining-based flow cytometric analysis (reference value: 92.5%); type: functional; conditions: B16-F10, 48 h, read-out: Activity
B16-F10 [6] = assay: Antiproliferative activity against mouse B16F10 cells incubated for 48 hrs by MTT assay; type: functional, cell-based; conditions: B16-F10, 48 h
In short: (§2)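 MTT assay on F10 (murine melanoma), HeLa, A549, MCF-7 and 293T (human renal epithelium) cells. IC50 given as mean ± SD of three independent experiments.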

B16-F10 [7] = assay: Induction of apoptosis in mouse B16F10 cells assessed as necrosis cells at 25 uM incubated for 48 hrs by Annexin-V-FITC/propidium iodide staining-based flow cytometric analysis (reference value: 0.186%); type: functional; in short: as §1
B16-F10 [8] = assay: Induction of cell cycle arrest in mouse B16F10 cells assessed as cell accumulation at G1 phase at 12.5 uM incubated for 48 hrs by propidium iodide staining-based flow cytometric analysis (reference value: 59.73%); type: functional
B16-F10 [9] = assay: Induction of cell cycle arrest in mouse B16F10 cells assessed as cell accumulation at G1 phase at 6.25 uM incubated for 48 hrs by propidium iodide staining-based flow cytometric analysis (reference value: 59.73%); type: functional
B16-F10 [10] = assay: Induction of apoptosis in mouse B16F10 cells assessed as viable cells at 3.125 uM incubated for 48 hrs by Annexin-V-FITC/propidium iodide staining-based flow cytometric analysis (reference value: 94%); type: functional; conditions: B16-F10, 48 h, read-out: Activity; in short: as §1
B16-F10 [11] = assay: Induction of cell cycle arrest in mouse B16F10 cells assessed as cell accumulation at S phase at 6.25 uM incubated for 48 hrs by propidium iodide staining-based flow cytometric analysis (reference value: 14.16%); type: functional
B16-F10 [12] = assay: Induction of apoptosis in mouse B16F10 cells assessed as viable cells at 3.125 uM incubated for 48 hrs in presence of apoptosis inhibitor z-VAD-fmk by Annexin-V-FITC/propidium iodide staining-based flow cytometric analysis (reference value: 92.5%); type: functional; conditions: B16-F10, 48 h, read-out: Activity
B16-F10 [13] = assay: Induction of apoptosis in mouse B16F10 cells assessed as late apoptosis cells at 3.125 uM incubated for 48 hrs in presence of apoptosis inhibitor z-VAD-fmk by Annexin-V-FITC/propidium iodide staining-based flow cytometric analysis (reference value: 3.13%); type: functional
B16-F10 [14] = assay: Induction of apoptosis in mouse B16F10 cells assessed as viable cells at 25 uM incubated for 48 hrs by Annexin-V-FITC/propidium iodide staining-based flow cytometric analysis (reference value: 94%); type: functional; conditions: B16-F10, 48 h, read-out: Activity; in short: as §1
[15] = molecular target: Prostaglandin G/H synthase 1 (Homo sapiens, UniProt P23219); assay: Inhibition of COX1 (unknown origin) using arachidonic acid as substrate incubated for 10 mins by Ellman's reagent based COX-1/COX-2 ELISA assay
Sequence of Prostaglandin G/H synthase 1 (P23219 whole entry): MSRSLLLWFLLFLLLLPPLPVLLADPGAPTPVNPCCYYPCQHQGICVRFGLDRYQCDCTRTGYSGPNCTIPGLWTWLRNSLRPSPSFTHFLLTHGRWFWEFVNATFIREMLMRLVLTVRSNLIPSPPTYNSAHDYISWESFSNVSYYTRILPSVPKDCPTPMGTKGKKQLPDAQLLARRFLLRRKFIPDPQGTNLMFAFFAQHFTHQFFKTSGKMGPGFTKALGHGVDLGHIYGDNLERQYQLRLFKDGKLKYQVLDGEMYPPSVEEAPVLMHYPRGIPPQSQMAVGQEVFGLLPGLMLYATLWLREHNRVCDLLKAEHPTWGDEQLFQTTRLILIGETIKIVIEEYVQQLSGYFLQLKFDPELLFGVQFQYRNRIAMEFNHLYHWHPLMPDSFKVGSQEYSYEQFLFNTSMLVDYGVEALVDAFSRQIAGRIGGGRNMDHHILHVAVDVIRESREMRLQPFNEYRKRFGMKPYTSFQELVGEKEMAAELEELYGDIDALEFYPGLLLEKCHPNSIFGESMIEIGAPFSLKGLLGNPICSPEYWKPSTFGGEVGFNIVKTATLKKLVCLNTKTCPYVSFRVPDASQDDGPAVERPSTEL

B16-F10 [16] = assay: Induction of cell cycle arrest in mouse B16F10 cells assessed as cell accumulation at S phase at 3.125 uM incubated for 48 hrs by propidium iodide staining-based flow cytometric analysis (reference value: 14.16%); type: functional
B16-F10 [17] = assay: Induction of apoptosis in mouse B16F10 cells assessed as late apoptosis cells at 12.5 uM incubated for 48 hrs by Annexin-V-FITC/propidium iodide staining-based flow cytometric analysis (reference value: 2.88%); type: functional; in short: as §1
B16-F10 [18] = assay: Antitumor activity against mouse B16F10 cells implanted in nude mouse assessed as tumor weight at 40 mg/kg, ip administered once per 2 days for 14 days by caliper method (reference value: 1.24g); type: functional
In short: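 Nude mice were given 5×10^6 F10 cells subcutaneously in the right flank. At about 100 mm3, 24 mice were randomized into four groups of vehicle or compound. Dosing was intraperitoneal every two days for two weeks. Tumor volume was recorded every other day. Tumors were excised and weighed after the last treatment, and body weight was monitored.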

B16-F10 [19] = assay: Induction of apoptosis in mouse B16F10 cells assessed as early apoptosis cells at 6.25 uM incubated for 48 hrs by Annexin-V-FITC/propidium iodide staining-based flow cytometric analysis (reference value: 2.93%); type: functional; in short: as §1
B16-F10 [20] = assay: Induction of apoptosis in mouse B16F10 cells incubated for 48 hrs by Annexin-V-FITC/propidium iodide staining-based flow cytometric analysis; type: functional, cell-based; in short: as §1
B16-F10 [21] = assay: Induction of apoptosis in mouse B16F10 cells assessed as necrosis cells at 25 uM incubated for 48 hrs in presence of apoptosis inhibitor z-VAD-fmk by Annexin-V-FITC/propidium iodide staining-based flow cytometric analysis (reference value: 0.558%); type: functional
B16-F10 [22] = assay: Induction of cell cycle arrest in mouse B16F10 cells assessed as cell accumulation at G2 phase at 3.125 uM incubated for 48 hrs by propidium iodide staining-based flow cytometric analysis (reference value: 22.43%); type: functional
B16-F10 [23] = assay: Induction of apoptosis in mouse B16F10 cells assessed as early apoptosis cells at 3.125 uM incubated for 48 hrs by Annexin-V-FITC/propidium iodide staining-based flow cytometric analysis (reference value: 2.93%); type: functional; in short: as §1
HEK-293T = assay: Antiproliferative activity against human 293T cells incubated for 48 hrs by MTT assay; type: cell-based; in short: as §2
HeLa = assay: Antiproliferative activity against human HeLa cells incubated for 48 hrs by MTT assay; type: functional, cell-based; in short: as §2
B16-F10 [24] = assay: Induction of apoptosis in mouse B16F10 cells assessed as early apoptosis cells at 12.5 uM incubated for 48 hrs in presence of apoptosis inhibitor z-VAD-fmk by Annexin-V-FITC/propidium iodide staining-based flow cytometric analysis (reference value: 3.83%); type: functional
[25] = Metabolic stability in mouse B16F10 cells implanted in nude mouse plasma assessed as peak time at 40 mg/kg, ip measured after 24 to 48 hrs by HPLC analysis; type: ADME, organism-based; conditions: in vivo
In short: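 Tumor-bearing nude mice dosed intraperitoneally. Blood was taken from the eye 24 h later and centrifuged to plasma. The plasma was extracted with ethyl acetate and analysed by HPLC for compound peak retention time.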

B16-F10 [26] = assay: Induction of cell cycle arrest in mouse B16F10 cells assessed as cell accumulation at G2 phase at 12.5 uM incubated for 48 hrs by propidium iodide staining-based flow cytometric analysis (reference value: 22.43%); type: functional

SMILES: NS(=O)(=O)c1ccc(-n2nc(C(=O)NCCCN3CCOCC3)cc2-c2ccc(C(F)(F)F)cc2)cc1
- Activity (B16-F10 [1]): 0.366%
- Activity (B16-F10 [2]): 0.597%
- Activity (B16-F10 [3]): 55.36%
- Activity (B16-F10 [4]): 5.74%
- viability at 6.25 µM (B16-F10 [5]): 88.8%
- IC50 (B16-F10 [6]): 6.43 µM
- Activity (B16-F10 [7]): 1.33%
- Activity (B16-F10 [8]): 49.08%
- Activity (B16-F10 [9]): 50.07%
- viability at 3.125 µM (B16-F10 [10]): 86.5%
- Activity (B16-F10 [11]): 15.23%
- viability at 3.125 µM (B16-F10 [12]): 90.9%
- Activity (B16-F10 [13]): 4.52%
- viability at 25 µM (B16-F10 [14]): 51.8%
- IC50 [15]: 32.1 µM
- Activity (B16-F10 [16]): 11.16%
- Activity (B16-F10 [17]): 5.09%
- Activity (B16-F10 [18]): 0.48 g
- Activity (B16-F10 [19]): 14.5%
- Activity (B16-F10 [20]): Dose-dependent effect
- Activity (B16-F10 [21]): 0.845%
- Activity (B16-F10 [22]): 28.69%
- Activity (B16-F10 [23]): 7.97%
- IC50 (HEK-293T): 194 µM
- IC50 (HeLa): 8.08 µM
- Activity (B16-F10 [24]): 6.13%
- Retention_time [25]: 39.95 min
- Activity (B16-F10 [26]): 30.41%
